{"source": "paper PMC5108244", "about": "(ACS Infectious Diseases, 2016)", "key": {"[1]": {"system": "T. brucei brucei TREU667 strain", "test": "Late-stage T. brucei infection model in mice", "type": "in vivo", "conditions": "mice n = 5, orally 25 mg/kg qd for 10 days, monitored 90 days", "outline": "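Female Swiss Webster mice (6–8 weeks, n = 5/group) infected ip on day 0 with 1 × 10^4 donor-mouse parasites in IMDM. From day 7, oral dosing for 10 days in DMSO/EtOH/Tween-80/saline: test compound 50 mg/kg bid, benzoxaborole control 25 mg/kg qd, vehicle bid. Diminazene control: single ip dose of 10 mg/kg on day 7. Tail blood checked microscopically at least twice weekly to day 30, then weekly to day 90. Parasitemic mice euthanized.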"}, "[2]": {"system": "T. brucei rhodesiense STIB900 strain", "test": "Early-stage T. brucei infection model in mice", "type": "in vivo", "outline": "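Female Swiss Webster mice (6–8 weeks, n = 4/group) infected ip on day 0 with 1 × 10^4 fresh-culture bloodstream-form parasites diluted in IMDM. Oral dosing twice daily, days 2–5 (eight doses), in 5% DMSO, 7% EtOH, 3% Tween-80 in saline; vehicle group in parallel; benzoxaborole reference as positive control. Parasitemia checked microscopically in tail blood through day 60.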"}}, "data": [{"smiles": "CC1(C)OB(O)c2cc(NC(=O)c3ccc(F)cc3C(F)(F)F)ccc21", "note": "[compound 14, 4-fluoro-N-(1-hydroxy-3,3-dimethyl-2,1-benzoxaborol-6-yl)-2-(trifluoromethyl)benzamide]", "values": [{"measurement": "mice free of infection at the end of the experiment", "setting": "[1]", "result": "all survived and were free of infection"}, {"measurement": "cures as of day 60", "setting": "[2]; mice n = 4, 1 mg/kg po bid for 4 days", "result": "0/4"}, {"measurement": "cures as of day 60", "setting": "[2]; mice n = 4, 5 mg/kg po bid for 4 days", "result": "1/4"}, {"measurement": "cures as of day 60", "setting": "[2]; mice n = 4, 10 mg/kg po bid for 4 days", "result": "4/4"}]}]}
